SMARCA2 activ: increases SMARCA2 function in MMTV reporter cells; MG213 cells, MMTV-luciferase reporter, dexamethasone, overnight; activation, % at 9.1 µM; 370,000 compounds, 1% hits; in the data active = activation above about 7.8%;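 also: 0% = vehicle wells and 100% = reference activator wells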
MPTP block: inhibitors of mitochondrial permeability transition pore; isolated mouse mitochondria, Ca2+ swelling absorbance, 30 min; AID 602449; inhibition, % at 10 µM; 360,000 compounds, 1.4% hits;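 active = inhibition of 50% or more, scaled per plate between neutral and stimulator controls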;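 also: 0% = DMSO wells given calcium and 100% = 1 mM EGTA wells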
MC4R ag barr: activates human MC4R beta-arrestin recruitment. P32245. U2OS MC4R beta-arrestin complementation, luminescence; percent of melanotan II response, DMSO zero. activation, % at 8.9 µM. 360,000 compounds, 0.98% hits. AID 540308;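 active = activation above a per-plate cutoff, the mean activation of sample wells on that plate plus 3 SD, cut at about 8% in these data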
Target sequence (P32245 whole entry, looked up): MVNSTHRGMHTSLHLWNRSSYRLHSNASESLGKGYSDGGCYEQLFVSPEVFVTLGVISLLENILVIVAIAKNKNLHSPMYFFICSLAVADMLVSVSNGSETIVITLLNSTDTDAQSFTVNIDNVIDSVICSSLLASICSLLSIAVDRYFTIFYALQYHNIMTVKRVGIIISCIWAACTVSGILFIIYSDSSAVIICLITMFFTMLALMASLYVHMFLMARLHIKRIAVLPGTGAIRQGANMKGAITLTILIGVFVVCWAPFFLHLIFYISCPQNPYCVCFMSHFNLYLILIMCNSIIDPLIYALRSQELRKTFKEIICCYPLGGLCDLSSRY
MC4R antag cAMP: blocks human MC4R cAMP signaling | AID 540295 | MC4R-expressing cells, MTII-stimulated cAMP, LANCE TR-FRET | inhibition, % at 6.5 µM | 360,000 compounds, 0.48% hits;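 active = inhibition above its plate's cutoff, the mean of tested wells on that plate plus 3 SD, cut at about 29% in these data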;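 also: 0% = Melanotan II alone and 100% = Melanotan II plus saturating MCL0020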
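material = U2OS cells stably expressing human melanocortin 4 receptor (MC4R) | also added = Melanotan II challenge | dosing = single nominal compound dose of 6.5 µM | detection = TR-FRET with Eu-cAMP and labeled anti-cAMP, 671 nm | replication = singlicate | timing = compound 30 min, challenge 1 h, detection 1 h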
ATG4B inhibitor: blocks human ATG4B protease cleavage of LC3 substrate | 340,000 compounds, 0.51% hits | ATG4B cleavage of LC3-PLA2, NBD-HPC fluorescence, 1 h | Q9Y4P1 | inhibition, % at 8.33 µM; in the data active = inhibition above about 40%
SMARCA2 conf: SMARCA2 activation, confirmation screen; MG213 cells, MMTV-luciferase with dexamethasone, luminescence, overnight; MG213 cells expressing E1A, Rb sequestered; DMSO wells 0%, reference activator 100%; shares compounds with SMARCA2 activ; activation, % at 9.1 µM; 3,500 compounds, 30% hits;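 active = activation above its plate's cutoff, the mean activation of tested wells plus 3 SD, cut at about 7.9% in these data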
VP16 Luc act: counter-screen for SMARCA2 activators: GAL4-VP16 luciferase reporter activation; shares compounds with SMARCA2 activ; HEK293 GAL4-VP16 pG5luc reporter, luciferase luminescence; scaled: DMSO wells 0%, SAHA wells 100%; activation, % at 9.1 µM; 3,500 compounds, 41% hits; AID 686939;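 active = activation above the solvent-only control well mean plus 3 SD, averaged across control plates, cut at about 5.2% in these data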
Numbers without * were called inactive; nt = not tested or not shown; ! = a repeat was not active. Sampled rows, rich in hits. Any-hit rate of the full collection: about 4.1%.

SMILES	SMARCA2 activ	MPTP block	MC4R ag barr	MC4R antag cAMP	ATG4B inhibitor	SMARCA2 conf	VP16 Luc act
CN(Cc1ccccc1)C(=O)OCc1cn(Cc2ccccc2Cl)nn1	3.0	nt	nt	nt	nt	nt	nt
COC(=O)[C@]12C[C@H](CC(=O)NCc3cccs3)C(=O)N(Cc3cccc4ccccc34)C1=C[C@H](C1CCCC1)O[C@@H]2C	-3.0	nt	nt	nt	nt	nt	nt
O=C(N/N=C/c1ccccn1)c1ccc(Br)cc1	11.8*	-2.8	-4.7	17.2	4.2	-8.1	25.2*
COC(=O)C/C=C/[C@@H](C)[C@H](NC(=O)OCC(Cl)(Cl)Cl)c1ccc(-c2ccccc2)cc1	-0.7	nt	nt	nt	nt	nt	nt
O=c1nc(N/N=C/C=C/c2ccccc2)cn[nH]1	11.8*	2.9	-0.2	-18.2	-6.1	11.6*	6.7*
CC[C@H](C)C(=O)O[C@H]1C[C@@H](C)C=C2C=C[C@H](C)[C@H](CC[C@@H]3C[C@@H](O)CC(=O)O3)[C@H]21	8.2*!	-1.4	-0.2	8.5	-15.8	6.2	0.4
O=C(NNC1CC(=O)N(c2ccc3c(c2)OCCO3)C1=O)c1ccccc1 (stereo unspecified)	8.6*	-1.2	-1.0	-0.9	6.0	-1.9	0.7
CCc1nn(CC(=O)N2CCN(c3ccc(OC)cc3)CC2)c(=O)c2cc3occc3n12	8.4*	-1.3	-3.5	4.8	5.4	0.4	3.3
COC(=O)c1cc(NC(=O)c2ccc(C)cc2)c(=O)oc1C	3.6	1.4	-2.3	5.9	0.1	nt	nt
Cc1ccc(Cn2ccnc2C(=O)Nc2ccccc2)cc1	9.3*	0.6	-2.3	2.7	-2.5	6.5	2.9
COc1ccc(N2C(=O)c3n[nH]c(C(C)C)c3C2c2ccc(C)cc2)cc1 (stereo unspecified)	0.9	nt	nt	nt	nt	nt	nt
CC(=O)c1ccc(NC(=O)NC2CCCCN(Cc3cccc(Cl)c3)C2=O)cc1 (stereo unspecified)	-4.5	nt	nt	nt	nt	nt	nt
O=C(Nc1nnc(SCC(=O)N2CCCc3ccccc32)s1)c1ccccc1	10.1*	0.2	-0.6	4.1	-4.3	2.4	8.0*
O=C(O)C1C(C(=O)Nc2ccc(Cl)cc2)C2C=CC1C21CC1 (stereo unspecified)	8.7*	0.8	-1.0	-3.0	-6.8	-0.7	3.1
NC(=O)CC1C(=O)N(c2ccccc2)C(=S)N1NC(=O)c1ccccc1 (stereo unspecified)	8.0*	0.7	-1.3	6.7	-6.6	7.3	2.1
COc1ccc2c(CC(=O)Nc3ncc(C)s3)coc2c1	29.4*	-1.8	4.4	-6.1	6.5	42.2*	3.6
O=c1/c(=C/c2ccc([N+](=O)[O-])cc2)sc2n1CCCN=2	8.7*	-0.5	1.3	7.5	-3.3	11.5*	12.6*
Cc1nn(C)c(C)c1CN(C)S(=O)(=O)c1ccc(F)cc1	-4.0	-0.7	-1.1	5.5	-3.2	nt	nt
C=CS(=O)(=O)N(Cc1nnn(Cc2ccccc2)c1Br)[C@@H](CC(C)C)C(=O)OC	-7.0	nt	nt	nt	nt	nt	nt
O=C(COc1cccnc1[N+](=O)[O-])Nc1cccc(Br)c1	10.7*	0.0	0.7	-8.3	-1.0	6.6	4.6
CC(C)[C@H](NS(=O)(=O)c1ccc(F)cc1F)C(=O)N1CCC[C@H]1C(=O)NCCc1ccccc1Cl	-3.0	nt	nt	nt	nt	nt	nt
O=C1/C(=C/c2ccc(N3CCCC3)cc2)NC(=S)N1C1CC1	-1.1	5.5	1.3	2.8	-23.2	nt	nt
CC(C)(C)C(=O)Nc1ccnn1C1CCN(C(=O)c2ccc(Cl)cc2F)CC1	13.9*	-0.6	-1.2	6.5	2.0	-1.4	1.5
CC(=O)O[C@@H]1C=C[C@@H](C#Cc2ccc(C(C)(C)C)cc2)O[C@@H]1COC(=O)Nc1ccccc1	-7.3	nt	nt	nt	nt	nt	nt
COc1ccccc1OCCSc1nnnn1-c1ccc(C)cc1	9.0*	0.1	0.1	-1.7	-2.7	0.3	2.8
Cc1ccc(C=C(C#N)C(=O)c2ccccc2)cc1	-0.5	-0.9	nt	nt	nt	nt	nt
CC(C)CN1CN2Cc3cc(F)ccc3C2CS1(=O)=O (stereo unspecified)	-1.8	nt	nt	nt	nt	nt	nt
Cn1cnnc1SCC(=O)Nc1ccc2nc(SCc3ccccc3F)sc2c1	9.9*	1.5	0.0	-3.4	-4.6	3.4	9.0*
COc1ccc(-c2cnc3c(NC=O)cc(-c4ccc(S(C)(=O)=O)cc4)cn23)cc1OC	10.9*	-0.1	4.7	-16.9	nt	11.1*	4.5
CCOC(=O)[C@]12CCCCC/C=C\1N(CCc1ccc(Cl)cc1)C(=O)[C@H]2CC(=O)NCc1cccc(C(F)(F)F)c1	-2.0	nt	nt	nt	nt	nt	nt

Screening data from PubChem.
